For data set [1], the target named is Aldo-keto reductase family 1 member B1 (Bos taurus) (UniProt P16116). Nature of the data set: Inhibition of aldose reductase activity in a partially purified bovine lens preparation at 4*10e-8 M. In short, it runs like this: (§1)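 Partially purified bovine lens aldose reductase (ammonium sulfate fractionation). NADPH oxidation read at 340 nm, 37 °C, in 30 mM sodium phosphate pH 6.2, 0.2 M LiSO4, […], 1% DMSO. Enzyme was preincubated with inhibitor for 5 min, then the reaction was started with 5 mM DL-glyceraldehyde. Duplicates; IC50 from linear regression of log concentration vs percent inhibition.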

Data set [2] shares this target. Nature of the data set: Inhibition of aldose reductase activity in a partially purified bovine lens preparation at 10e-7 M. In short, it runs like this: as §1
Data set [3] concerns the target Aldo-keto reductase family 1 member B1 (Bos taurus, UniProt P16116). In words: In vitro inhibition of aldose reductase activity in a partially purified bovine lens preparation.
Data set [4] relates to Rattus norvegicus. Nature of the data set: Percentage Inhibition of galactitol accumulation in the sciatic nerve of rats fed with the dose of 0.5 mg/kg/day. Type of data set: functional. In short, it runs like this:
(§2)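 Male Sprague-Dawley rats (70-90 g), six per group, fed 20% galactose chow with compound in the diet for 4 days; glucose-fed controls. After a 3-h fast, lens or sciatic nerve galactitol was measured as nmol/mg wet weight. Percent inhibition vs galactose-fed controls, mean ± SEM; ANOVA with Dunnett's test.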

Data set [5] can be described thus: Half-life In vitro. In kind it is ADME.
For data set [6], the species on record is Rattus norvegicus. In words: Percentage Inhibition of galactitol accumulation in the sciatic nerve of rats.
A short description of data set [7]: Log P value by using Octanol / pH 7.4 buffer. In kind it is physicochemical. Put shortly:
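Partition measured between octanol and pH 7.4 buffer.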

Data set [8] concerns Rattus norvegicus. In words: Percentage Inhibition of galactitol accumulation in the sciatic nerve of rats fed with the dose of 1.0 mg/kg/day. In kind it is functional. In short, it runs like this: as §2
The species entered for data set [9] is Rattus norvegicus. Nature of the data set: Dose at which the tissue level of polyol accumulation was reduced by 50% was evaluated for 14 days in sciatic nerve. Type of data set: functional. Put shortly:
(§3)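 Male Sprague-Dawley rats (70-90 g, six per group) fed chow with 20% galactose and compound in the diet for 4 or 14 days. After a 3-h fast, lens and sciatic nerve were removed and frozen, and galactitol was quantitated in nmol/mg wet weight. ED50 from nonlinear regression of log dose vs tissue polyol.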

The subject of data set [10] is Rattus norvegicus. In words: Percentage Inhibition of galactitol accumulation in the lens of rats fed with the dose of 4.0 mg/kg/day; NS=Not significant. Type of data set: functional, organism-based. The following applies: Lens of camera-type eye. In short, it runs like this:
as §2

The species entered for data set [11] is Rattus norvegicus. Nature of the data set: Dose at which the tissue level of polyol accumulation was reduced by 50% was evaluated for 14 days in RBC. The following applies: 336 h. In kind it is functional. Put shortly:
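Male Sprague-Dawley rats (200-250 g, 12 per group) made diabetic with streptozocin 60 mg/kg iv in cold 0.03 M citrate pH 4.5; plasma glucose kept between 300 and 550 mg/dl. Compound was suspended in 2% Tween 80/saline and gavaged daily for 14 days. On day 15, RBC, lens and sciatic nerve polyol was measured. ED50 by nonlinear regression of log dose.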

The species entered for data set [12] is Rattus norvegicus. Nature of the data set: Dose at which the tissue level of polyol accumulation was reduced by 50% was evaluated for 4 days in sciatic nerve. In kind it is functional. As to conditions: 96 h. Put shortly: as §3
Data set [13] relates to Rattus norvegicus. In words: Percentage Inhibition of galactitol accumulation in the sciatic nerve of rats fed with the dose of 4.0 mg/kg/day. In kind it is functional. As to conditions: read-out: Inhibition. In short, it runs like this:
as §2

The species entered for data set [14] is Rattus norvegicus. In words: Dose at which the tissue level of polyol accumulation was reduced by 50% was evaluated for 4 days in lens. As to conditions: Lens of camera-type eye, 96 h. In kind it is functional. Put shortly:
as §3

The nature of data set [15]: Compound was evaluated In vitro for inhibition of aldose reductase activity by 50% in rat RBC. In short, it runs like this:
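Rat (or dog) red blood cells from fasted male Sprague-Dawley rats (150-170 g, EDTA, aortic arch) or pooled beagle blood; 1 mL packed cells in 2 mL HBSS with 10 mM galactose plus inhibitor 1 to 5×10^-8 M, 3 h, 95% air/5% CO2, shaken. Erythrocyte galactitol measured; IC50 mean ± SD of three to six replicate experiments.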

Calls of active or inactive are those of the source. No cut-off for these calls is given here.

For orientation: inhibition means the drop in the measured response relative to a control, in per cent. What is called IC50 is the concentration that inhibits the measured activity by half. Broadly, the half-life is how long it takes for the measured level to halve. A lower half-life goes with fast loss. For orientation: ED50 means the dose that gives a 50% effect, or the effect in half of the subjects. In general, logD refers to lipophilicity at a set pH, counting ionised and neutral species.

In the case of `Cc1ccc2c(c1)C1(CC(=O)NC1=O)C(=O)N(C)C2=O` (centres undefined), the inhibition stood at 35% in data set [1] and 65% in data set [2].
The corresponding values for `CCN1C(=O)c2ccccc2C2(CC(=O)NC2=O)C1=O` (centres undefined) are 17% and 27%.
Molecule `O=C1CC2(C(=O)N1)C(=O)N(Cc1nc3ccccc3s1)C(=O)c1ccccc12` (centres undefined) registered a 50% inhibitory concentration (IC50) in data set [3] of 15 nM.
On to `COc1cc2c(cc1Cl)C1(CC(=O)NC1=O)C(=O)N(C)C2=O` (centres undefined), for which the inhibition in [1] is 66%; in data set [2], 84%. Moreover, in the data set with Rattus norvegicus [4], the inhibition in vivo at 0.5 mg/kg/day was determined as 51%.
`O=C1C[C@@]2(C(=O)N1)C(=O)N(Cc1ccc(Br)cc1F)C(=O)c1ccccc12` displayed a half-inhibitory concentration (IC50) in data set [3] of 9.7 nM. In addition, the inhibition in vivo at 0.5 mg/kg/day in the data set on Rattus norvegicus [4] was 83%. Moreover, the half-life in data set [5] was 4 h.
The molecule `O=C1C[C@@]2(C(=O)N1)C(=O)N(Cc1ccc(Br)cc1F)C(=O)c1ccc(F)cc12` yielded an ED50 in the data set filed under Rattus norvegicus [6] of 0.09 mg/kg. This molecule also yielded a half-maximal inhibitory concentration (IC50) in [3] of 9 nM. The molecule also gave a half-life in [5] of 0.5 h.
For `O=C1C[C@]2(C(=O)N1)C(=O)N(Cc1ccc(Br)cc1F)C(=O)c1ccc(F)cc12`, the median effective dose (ED50) in the data set filed under Rattus norvegicus [6] came out at 0.15 mg/kg. For the same molecule, 32 nM corresponded to half-maximal inhibition in data set [3] (IC50). In addition, the half-life in data set [5] is 0.5 h.
In data set [3], `O=C1CC2(C(=O)N1)C(=O)N(Cc1ccc(C(F)(F)F)cc1)C(=O)c1ccccc12` (centres undefined) had an IC50 of 25 nM.
Consider `COc1ccc2c(c1)C(=O)N(C)C(=O)C21CC(=O)NC1=O` (centres undefined), for which the figures for the inhibition in data set [1] and in data set [2] were 41% and 55%, respectively.
Molecule `O=C1CC2(C(=O)N1)C(=O)N(Cc1ccc(Br)cc1F)C(=O)c1cccc(F)c12` (centres undefined) registered a half-maximal inhibitory concentration (IC50) in data set [3] of 21 nM. Moreover, the inhibition in vivo at 0.5 mg/kg/day with Rattus norvegicus [4] was found to be 52%.
Consider `O=C1CC2(C(=O)N1)C(=O)N(Cc1ccc(Br)cc1F)C(=O)c1c(F)cccc12` (centres undefined), for which the 50% inhibitory concentration (IC50) in [3] was 23 nM. For the same molecule, in the data set with Rattus norvegicus [4], the inhibition in vivo at 0.5 mg/kg/day came out at 51%.
In data set [3], `O=C1CC2(C(=O)N1)C(=O)N(Cc1nc3ccccc3s1)C(=O)c1ccc(F)cc12` (centres undefined) had an IC50 of 18 nM.
As to `COc1ccc(CN2C(=O)c3ccccc3C3(CC(=O)NC3=O)C2=O)cc1` (centres undefined), the IC50 in data set [3] is 25 nM.
In turn, `CN1C(=O)c2ccc(Br)cc2C2(CC(=O)NC2=O)C1=O` (centres undefined) gave a logD in data set [7] of 0.8. Also, the inhibition in [1] was found to be 43%; in data set [2] it was 85%. The same molecule had an inhibition in vivo at 1 mg/kg/day in the data set on Rattus norvegicus [8] of 54%.
`COc1ccc2c(c1F)C1(CC(=O)NC1=O)C(=O)N(Cc1ccc(Br)cc1F)C2=O` (centres undefined) showed a concentration for half-maximal inhibition (IC50) in data set [3] of 30 nM. This molecule also came in with an inhibition in vivo at 0.5 mg/kg/day in the data set with Rattus norvegicus [4] of 43%.
`Cc1cccc(CN2C(=O)c3ccccc3C3(CC(=O)NC3=O)C2=O)c1` (centres undefined) gave an IC50 in data set [3] of 25 nM.
In data set [3], `O=C1CC2(C(=O)N1)C(=O)N(Cc1ccc(Br)cc1F)C(=O)c1ccc(C(F)(F)F)cc12` (centres undefined) came in with an IC50 of 38 nM.
As for `O=C1C[C@]2(C(=O)N1)C(=O)N(Cc1ccc(Br)cc1F)C(=O)c1ccccc12`, in data set [3], inhibition was half-maximal at 1000 nM (IC50). The half-life in data set [5] was 4 h.
In the case of `O=C1CC2(C(=O)N1)C(=O)N(Cc1ccc(Br)cc1F)C(=O)c1ccc(F)cc12` (centres undefined), the 50% effective dose (ED50) is 0.1 mg/kg/day in the data set listed under Rattus norvegicus [9]; 0.09 mg/kg/day in the data set filed under Rattus norvegicus [9] (Rattus norvegicus, Sciatic nerve, 336 h, read-out: ED50); 0.25 mg/kg/day in the data set listed under Rattus norvegicus [11]; 0.3 mg/kg/day in the data set filed under Rattus norvegicus [12]; 19 mg/kg/day in the data set listed under Rattus norvegicus [14]. For the same molecule, in the data set with Rattus norvegicus [10], the inhibition result was “inactive”. The logD in data set [7] worked out at 2.81. The inhibition in vivo at 4 mg/kg/day with Rattus norvegicus [13] was found to be 95%. Also, the concentration for half-maximal inhibition (IC50) came to 26.9 nM in data set [15] and 14 nM in [3]. Further, the inhibition in vivo at 0.5 mg/kg/day in the data set on Rattus norvegicus [4] was found to be 83%.
Consider `CON1C(=O)c2ccc(Cl)cc2C2(CC(=O)NC2=O)C1=O` (centres undefined), for which the inhibition in [1] stood at 11%; in [2] it was 27%.

The values are drawn from ChEMBL document CHEMBL1127561, “Novel spirosuccinimide aldose reductase inhibitors derived from isoquinoline-1,3-diones: 2-[(4-bromo-2-fluorophenyl)methyl]-6- fluorospiro[isoquinoline-4(1H),3'-pyrrolidine]-1,2',3,5'(2H)-tetrone and congeners. 1” (J Med Chem, 1994).
